Assay results published in publication PMC10580252 (Experimental and Therapeutic Medicine, 2023).

Assays:
[1] = Pharmacokinetics studies in rats; assay type: in vivo; settings: male, SD, rat, plasma, po, 50 mg/kg
[2] = test system: Hep3B-luc in situ transplanted tumours; experiment: Antitumour activity in Hep3B-luc orthotopic xenograft model; assay type: in vivo, BALB/c nude mice; settings: intragastric 50 mg/kg ART once daily for 24 days, n=3
Summary of the method: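 Female BALB/c nude mice, 6-8 weeks, received 3x10^6 Hep3B-luc cells in 0.02 ml PBS:Matrigel (1:1) in the left hepatic lobe. They were randomized into four groups (including untreated control) once tumour fluorescence reached ~10^7. Test formulations were given intragastrically once daily for 24 days. Tumour signal and body weight were measured twice weekly. Inhibition = (ROIcontrol−ROIdrug)/ROIcontrol ×100% from mean tumour signals.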

HepG2 cells = experiment: Cellular uptake of NR-labelled NPs, flow cytometry; assay type: cell-based; settings: HepG2, NR 50 µg/ml, 0.5, 1 or 4 h
Summary of the method: (§1)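 Cells were seeded at 2x10^5 per well and cultured 24 h. They were co-incubated with Nile red-labelled nanoparticles at equal Nile red 50 µg/ml, then washed thrice with cold PBS and incubated a further 0.5, 1 or 4 h. Intracellular fluorescence was read by flow cytometry. Controls were untreated cells, free Nile red, and Nile red in unmodified PEG-PLGA nanoparticles.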

A549 cells = experiment: Cellular uptake of NR-labelled NPs, flow cytometry; assay type: cell-based; settings: A549, NR 50 µg/ml, 0.5, 1 or 4 h
Summary of the method: as §1

[3] = Hepatoma-targeted and bio-distribution detection; assay type: in vivo, BALB/c nude mice; settings: tumour model mice, intragastric NR 20 mg/kg

Row | AUC(0-inf) [1] [ng·h/mL] | AUC(0-t) [1] [ng·h/mL] | Cmax [1] [ng/mL] | MRT [1] [min] | Tmax [1] [min] | half-life [1] [min] | In vivo NR fluorescence in whole body and liver [3] | Structure (SMILES) | Bioluminescence (ROI) (PG-21) [2] | Cellular fluorescence (uptake) (HepG2 cells) | Cellular fluorescence (uptake) (A549 cells)
1 | 2540 | 2540 | 4580 | 30 | 15 | 15 | – | C[C@H]1[C@H](OC(=O)CCC(=O)O)O[C@@H]2O[C@@]3(C)CC[C@H]4[C@H](C)CC[C@@H]1[C@@]24OO3 [ART, Artesunate] | 4.49±0.55 x10^9 photons/sec | – | –
2 | – | – | – | – | – | – | lower fluorescence levels at 2 h | CCN(CC)c1ccc2nc3c4ccccc4c(=O)cc-3oc2c1 [NR, Nile red] | – | little fluorescence | little fluorescence
